HSF-1 act = HSF-1 activators, primary screen, NIH3T3-HGL cells, MG132 stress, luminescence, single point | hit rate 1.7% among 300,000 | NIH3T3-HGL HSF-1 luciferase reporter, 8 h; 100% = twice DMSO control signal | activation, % at 9 µM;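 active means mean replicate activation of at least 50% with a set share of replicates each reaching 50%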
PHOSPHO1 inh = PubChem AID 1565; Phosphoethanolamine/phosphocholine phosphatase (Homo sapiens), Q8TCT1; recombinant PHOSPHO1, absorbance phosphatase assay; inhibition, % at 13.3 µM; hit rate 1.1% among 290,000; in the data active means inhibition above about 60%
CHT block = inhibitors of human choline transporter CHT; CHT-expressing cells, membrane potential dye, choline response; active compounds read low; High affinity choline transporter 1 (Homo sapiens), Q9GZV3; B-score at 10 µM; hit rate 0.86% among 310,000;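 active means B-score over 3 SD under the library average, and starting fluorescence ratio not unusually high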;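 further: choline stimulus applied at its EC90 after an EC20 pre-addition; B-score computed on integrated fluorescence ratio after choline addition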
Target sequence (Q9GZV3 whole entry, looked up): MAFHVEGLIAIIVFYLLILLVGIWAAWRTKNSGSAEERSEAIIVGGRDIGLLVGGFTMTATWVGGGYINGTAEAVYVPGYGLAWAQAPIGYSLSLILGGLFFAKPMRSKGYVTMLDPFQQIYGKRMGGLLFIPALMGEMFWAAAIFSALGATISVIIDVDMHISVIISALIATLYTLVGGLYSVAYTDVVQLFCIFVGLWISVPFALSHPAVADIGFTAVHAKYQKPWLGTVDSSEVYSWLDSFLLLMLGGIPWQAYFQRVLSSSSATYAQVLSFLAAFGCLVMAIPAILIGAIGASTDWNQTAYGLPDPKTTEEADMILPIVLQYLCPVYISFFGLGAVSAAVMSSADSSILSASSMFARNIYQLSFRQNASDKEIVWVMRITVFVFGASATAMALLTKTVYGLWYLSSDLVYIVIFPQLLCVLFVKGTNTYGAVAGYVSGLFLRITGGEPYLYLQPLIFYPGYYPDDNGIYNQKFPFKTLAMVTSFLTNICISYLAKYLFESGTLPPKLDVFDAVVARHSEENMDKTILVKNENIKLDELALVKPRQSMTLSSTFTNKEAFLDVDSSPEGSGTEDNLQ
HSF1 inhib = HSF1 inhibitors in luciferase reporter cells, primary screen, cell-based, NIH3T3, luminescence | NIH3T3-HGL HSE-luciferase, MG132-induced, luminescence 8 h; active compounds read low | activity change, negative = inhibition, % at 7.5 µM (by protocol) | hit rate 0.77% among 300,000 | AID 2098, 2009;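 active means more than half of replicate wells show activity change below -50%, luminescence cut by over half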;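 further: luciferase reports HSF-1 transcriptional activity via heat shock element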
Hep lipid drop = inhibitors of hepatocyte lipid droplet formation, primary screen, imaging, high-throughput imaging, BODIPY stain; AML12 mouse hepatocytes, oleate lipid droplets; inhibition, % at 6.5 µM; hit rate 0.4% among 240,000; AID 1656, 2009;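 active means lipid droplet intensity inhibited by at least 50%, with more than 500 cells counted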
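System: AML12 hepatocytes (mouse). Probe or stimulus: oleic acid at 100 µM to induce lipid droplet formation. Times: overnight treatment with compound plus oleate. Detection: Image-based BODIPY and DAPI two-channel analysis. Evaluation: percent inhibition of filter-corrected integrated lipid droplet intensity per well.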
CHT allo act = CHT positive allosteric modulators, primary screen, cell-based, membrane potential dye, choline EC20. High affinity choline transporter 1 (Homo sapiens), Q9GZV3. CHT-expressing cells; active compounds read high; LV-AA mutant CHT in HEK293 cells. B-score at 10 µM. hit rate 0.49% among 310,000;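 active means initial fluorescence not abnormally high and integrated response B-score, plate-corrected, over 3 SD above library mean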
Numbers stand for hits; i = inactive; nt = no result given. An excerpt weighted towards active compounds, which were near 4.9% of everything screened.

SMILES	HSF-1 act	PHOSPHO1 inh	CHT block	HSF1 inhib	Hep lipid drop	CHT allo act
CCOC(=O)/C=C1\SCC(=O)N1CC(=O)N1CCOCC1	i	i	i	i	i	i
CCC(c1nnc(SCC(=O)NCCc2ccc(OC)c(OC)c2)n1Cc1ccccc1)N(C)C (configuration not stated)	i	i	i	i	i	i
C/C(CC(=O)Nc1ccc2c(c1)OCO2)=N\NC(=O)c1ccccc1N	59.4	i	i	i	i	i
Cc1nn(CCOc2ccccc2)c(=O)n1-c1ccc(Cl)cc1	i	i	i	i	i	i
CCOC(=O)/C(C(N)=NCc1ccco1)=C(/O)c1ccccc1	i	i	i	i	i	i
COc1ccc(OC)c(S(=O)(=O)N2CCN(C(=O)CCc3ccccc3)CC2)c1	i	i	i	i	i	i
COc1cc(SC)ccc1C(=O)Nc1ccc(C)cc1	55	i	i	i	i	i
CCCCOC(=O)c1ccc(N=Nc2c(C)c(C#N)c(O)[nH]c2=O)cc1	i	i	i	i	i	i
COc1ccc(NC(=S)NCc2ccc(S(N)(=O)=O)cc2)c(OC)c1	i	i	i	i	i	i
CSc1nc(Cl)cc(N2CCOCC2)n1	i	i	i	i	i	i
CN(C)/C=C/C(=O)c1ccc([N+](=O)[O-])c(CS(=O)(=O)c2ccc(Cl)cc2)c1	i	i	i	i	i	i
Cc1csc(NC(=O)c2ccc(S(=O)(=O)N(C)c3ccccc3)cc2)n1	i	86.2	i	i	nt	i
CCN(CC)S(=O)(=O)c1ccc(/C=C/C(=O)O)cc1	i	i	i	i	i	i
CSc1nnc(-c2ccc(S(=O)(=O)N3CCOCC3)cc2)n1CC1CCCO1 (configuration not stated)	i	i	i	i	i	i
O=c1oc(-c2ccccc2Br)nc2ccccc12	i	nt	i	i	i	i
CSc1cccc(NC(=O)/C=C/c2ccccc2)c1	73.6	i	i	i	nt	i
O=C(CCl)N1N=C(c2cccs2)CC1c1ccco1 (configuration not stated)	i	i	i	-94	i	i
COc1ccc(-c2nc(CS(=O)CC(=O)NC3CCCC3)c(C)o2)cc1 (configuration not stated)	i	70.0	i	i	i	i
O=C(CSc1nc(=O)n2ccccc2n1)NCCc1ccccc1	i	nt	i	i	nt	i
COc1ccccc1OCc1nc(C#N)c(N2CCCC2)o1	i	i	i	i	i	i
CCc1cccc(NC(=O)Nc2cccs2)c1	133	i	i	i	i	i
Nc1c(C(=O)c2ccccc2)sc2nsc(SCCN3CCCC3)c12	118	i	i	i	i	i
O=C(O)c1cnn(-c2ccccc2)c1-c1ccncc1	i	i	i	i	nt	i
CC(C)(C)NC(=O)C1CC(=O)OC12CCOC(C)(C)C2 (configuration not stated)	i	i	i	-58.3	i	i
Cc1ccc(OCC(=O)O/N=C(\N)c2ccccn2)cc1C	108	i	i	i	i	i
SMILES	HSF-1 act	PHOSPHO1 inh	CHT block	HSF1 inhib	Hep lipid drop	CHT allo act
CNc1oc(C)nc1S(=O)(=O)c1ccccc1	i	i	i	i	i	i
CCOC(=O)CSC1=C(C#N)C(=O)NC(c2ccc(OC)cc2)S1 (configuration not stated)	i	87.4	i	i	i	i
Cn1c(=O)c2cn(-c3ccc4c(c3)OCCO4)cc2n(C)c1=O	i	i	i	-66.8	i	i
COc1ccc(C)cc1NC(=O)CSc1nnc(COc2ccc(Cl)cc2)n1Cc1ccco1	107	i	i	i	nt	i
Cc1nc(NCCc2ccc(S(N)(=O)=O)cc2)c2c(C)c(C)sc2n1	i	i	i	i	i	i
O=S1(=O)C=C(Sc2nc3ccccc3s2)c2ccccc21	i	i	i	-87.3	i	i
CC(C)c1nnc(SCC(=O)NCCC2=CCCCC2)n1N	i	92.2	i	i	i	i
CC1Cc2cc(C3(O)C(=O)c4ccccc4C3=O)ccc2N1 (configuration not stated)	i	i	i	i	nt	i
Cc1cccc(OCc2nnc(SCC(=O)N(C(C)C)C(C)C)n2Cc2ccco2)c1C	60	i	i	i	nt	i
O=C(/C=C/c1ccco1)Nc1ccc(N2CCCC2)cc1	63.7	i	i	i	i	i
COc1ccc(N2CCN(C(=O)c3cc([N+](=O)[O-])ccc3N3CCN(CCO)CC3)CC2)cc1	i	i	i	i	i	i
Cn1c(CO)cnc1SCc1c(Cl)cccc1Cl	i	74	i	i	nt	i
Cc1ccc(N(C(C)C(=O)Nc2c(C)n(C)n(-c3ccccc3)c2=O)S(C)(=O)=O)cc1C (configuration not stated)	i	i	i	i	i	i
O=c1c2c(-c3ccc(Cl)cc3)csc2nc2n1CCC2	i	i	i	i	nt	i
CCOc1cc([N+](=O)[O-])cc(/C=C2/NC(=O)N(Cc3ccccc3F)C2=O)c1O	135	i	i	i	i	i
COCc1cc(Sc2c(Cl)cccc2Cl)nc(-c2ccccc2)n1	i	i	i	i	nt	i
N#Cc1sc2nc3c(c(-c4ccco4)c2c1N)CCCC3	i	81	i	i	nt	i
O=C(NCc1n[nH]c(=S)n1-c1ccccc1)c1cccs1	i	i	i	i	i	i
CCC(C)(C)n1nnnc1C(c1cc2ccc(C)cc2[nH]c1=O)N(Cc1cccnc1)Cc1ccco1 (configuration not stated)	i	i	i	i	61.6	i
CCC(C)c1ccccc1NC(=O)C(C)NCCN(C)C (configuration not stated)	i	i	i	i	i	i
CC1CC(C)CN(CC(O)COCc2ccccc2F)C1 (configuration not stated)	i	i	i	i	i	i
CCn1c(CN2CCCCCC2=O)nnc1SCc1cnc(-c2ccccc2)s1	i	61.8	i	i	nt	i
CCC(C)c1ccc(OCC(=O)Nc2ccc(Cl)cn2)cc1 (configuration not stated)	i	i	i	i	i	i
Cc1[nH]c(C)c(C(=O)/C=C/c2ccc([N+](=O)[O-])cc2)c1C	69.7	i	i	i	i	i
CCOC(=O)c1c(C)[nH]c(C)c1C(=O)CSc1nnc(-c2ccncc2)n1C	i	81.4	i	i	nt	i
Cc1ccc2c(Cl)c(C(=O)NCCc3ccccc3)sc2c1	77	i	i	i	i	i
CCOc1cc(OCC)cc(C(=O)NCc2ccco2)c1	i	i	i	i	i	i
Nc1nc(SCC(=O)Nc2ccc(F)cc2)[nH]c(=O)c1NC(=O)c1ccc(F)c(F)c1	i	i	i	i	i	i
CCN(CC)S(=O)(=O)c1ccc(/C=C/C(=O)Nc2cccc(F)c2)cc1	66.5	i	i	i	i	i
